Tested on: MS2 coat protein
Assay: apparent Kd, MS2 coat protein; higher = weaker binding; RNA-MaP array; FMN 200 µM where present
Procedure, shortened: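 Each design was made on Illumina sequencing-chip clusters by stalled E. coli RNA polymerase and titrated with SNAP-549-labelled MS2 coat protein from 0.7 or 1.5 nM, doubling to 3 µM, in the absence and then the presence of constant ligand. The buffer was 100 mM Tris-HCl pH 7.5, 80 mM KCl, 4 mM MgCl2, BSA, DTT, yeast tRNA and Tween-20. The apparent Kd is the median of filtered per-cluster fits of binding curves, with green signal normalised to red-channel RNA signal and control-cluster median Fmax.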

[1] = designed as: OFF switch for flavin mononucleotide, no ligand
[2] = ligand present: flavin mononucleotide, designed as: OFF switch for flavin mononucleotide
[3] = designed as: ON switch for flavin mononucleotide, no ligand
[4] = ligand present: flavin mononucleotide, designed as: ON switch for flavin mononucleotide

Sequence	apparent Kd [1]	apparent Kd [2]	apparent Kd [3]	apparent Kd [4]
UUACUACAUGAGGAUCACCCAUGUCAGGAUAUUGUUUAUACCUUGGAAUACGUGUCAACAAGAAGGGACUAUAU	22.9 nM	23.4 nM	–	–
UAAGCGCAGGAGAAGGGCACUGGACGCUCGCUACAUGAGGAUCACCCAUGUGCAGGAUAUCCGGCGCCGCCCGCAAACUCGGCG	5.14 nM	13.3 nM	–	–
UUAUUUUUACAGAAGGUUUAAUAAUAUGUAUGAGAAGGAUAUGUAACAUGAGGAUCACCCAUGUUUUAUCUAUAUGAGGAUCAU	6.69 nM	6.88 nM	–	–
GGAUAGGACAGAGGAUAUACGUGCUUGAGAUACUAGCAAAAUUUCCUCACAUGAGGAUCACCCAUGUAGAAGGCUGUCCUAUCG	20.2 nM	436 nM	–	–
UGUCGGAGCAGAGGAUAUUACAUGAGGAUCACCCAUGUAUGAACCACUAGCUGGAAACAGCAAUGUAAGAAGGCUGCUCCGACA	7.43 nM	51.8 nM	–	–
AAACUGCAGAAGAUAAUAAUGAAUACAUGAGGAUCACCCAUGUAGGAUAUCGUCAGGAAUACUGACGAGAAGGACAUACUGCAG	14.3 nM	15.6 nM	–	–
AGGUAACAUGAGGAUCACCCAUGUCAGGAUAUCAUAAAGAUUAGAUUAGAGAAGAGGUUGAGAAGGGACUAUAU	44.9 nM	38.4 nM	–	–
ACGUGUUAUACAGGAUAUGUUUAGGUACAAUCAUCCAGCUAUUAAUUUAUUACAGAAGGGUAAACAUGAGGAUCACCCAUGUCA	26 nM	15.9 nM	–	–
UAUAUUUAUGUAGGAUAUGGUAUAUAAAAUAUACCAGAAGGACAUGAGGAUCACCCAUGUAUGAAAUUCCAUAAUAAGCGUGUA	12.2 nM	13.8 nM	–	–
AAAAUGUCAGGAUAUGCGAAGGCGUCUGAUAGACGAGGCUAGCAGAAGGGACAUGAGGAUCACCCAUGUAAAAA	52.6 nM	152 nM	–	–
UAUAUGUCAGGAUAUCGAUUGGUACGGAAUUCGGUACUGGUUGAGAAGGGACAUGAGGAUCACCCAUGUUUUUC	38.5 nM	228 nM	–	–
ACAAAUGGAGGAUAUACAUGAGGAUCACCCAUGUAUAUCCUACAUAUGUGAUUUUUAUGUAGAAGGCCAUUUGA	12.8 nM	13.4 nM	–	–
GAGGUACGAGGAUAUACAUAGAUACAGACACAUGUUCAAGUACAUGAGGAUCACCCAUGUAGAAGGCGUAUAUC	30.1 nM	44.9 nM	–	–
ACUAUACGAGGAUAUACUGACGGGCCUCGGGCGUCCCUGAGACAUGAGGAUCACCCAUGUAGAAGGCGUAUACU	38.4 nM	216 nM	–	–
UGGACCGAGCUGUCGGUUGACUCUUAGGAUAUGACAUGAGGAUCACCCAUGUGGGAUCUAAAUUGUCAGAAGGAGGGUUCUGGG	283 nM	51.4 nM	–	–
UGCUAGGACCUAGGAUAUCCUGGGUUGGUGGUGCUUGAUGACCGGACAUGAGGAUCACCCAUGUAGGAGAAGGAGGUUGUUAAG	61.2 nM	100 nM	–	–
UGGUACUAGGGAGGAUAUGGGAAGAUACAUGAGGAUCACCCAUGUUUAAGAAUGCCGAGAGGCAACUAGAAGGCCCUAGUACCA	–	–	529 nM	19.2 nM
CGCUACUACCAGAAGGACAUGAGGAUCACCCAUGUAGGAUAUGGGUUACACGUUCCUGUGUUAAGUUACUACGCUACGUAUGCG	–	–	419 nM	20.2 nM
AGCACGAAGAUUAUUAUGAAUAAACAUGAGGAUCACCCAUGUAAGGAUAUCGACUCGAAUAGAGUCGAGAAGGUACAUACGUGC	11 nM	51.8 nM	–	–
GUGUAGAUAUCAGGAUAUCUAUUUCCUACAUGAGGAUCACCCAUGUAGAUGAUCACCCAUGUAAAGGAGAAGGGAUAUCUAUAC	–	–	192 nM	156 nM
UGAUAGGACAGAGGAUAUACGGAUAGGAUCUACUAUCAAACAGGUCCUACAUGAGGAUCACCCAUGUAGAAGGCUGUCCUAUCU	22.9 nM	111 nM	–	–
AGCAUGUAAGGAUAUGCAAGUGGUACGGAUAGUACCAGAAAGCAGAAGGUACAUGAGGAUCACCCAUGUGCUCC	28.2 nM	55.2 nM	–	–
UACACGGUAGGAUAUACGUAGAUGCAGGUUCGUGUGGUGCUACAUGAGGAUCACCCAUGUAGAAGGACCAACGU	15.7 nM	15.2 nM	–	–
CCCGGCGUGACGCUACACCGAGAGCAGGAUAUUCCGCCGUGAUCUACAUGAGGAUCACCCAUGUGGAAGAAGGGCUACACAAAA	8.94 nM	37.5 nM	–	–
UUUUAACAUGAGGAUCACCCAUGUGAGGAUAUCGAAAUUUAUAUUAAUAUUAUUUAUACGAGAAGGCACAUUUU	63.2 nM	73.4 nM	–	–
AAACAUGUCCGAGGAUAUCUGGAAACACUUUCAAGAGAAGGCGGACAUGAGGAUCACCCAUGUCUCUCCUCAUCAAAUCCAAGU	6.53 nM	30.2 nM	–	–
UGAUAGGACAGAGGAUAUACGGAUAGGAUCUACUAUCUUCCUCAAAUAACAUGAGGAUCACCCAUGUAGAAGGCUGUCCUAUCU	126 nM	887 nM	–	–
GGGUUGUGAGGAUAUUAGUUGUACGUCAAUAGACGUAUGGGUGAGAAGGCACAUGAGGAUCACCCAUGUUCCUG	–	126 nM	–	–

Sequence	apparent Kd [1]	apparent Kd [2]	apparent Kd [3]	apparent Kd [4]
UUAUGUAUUGUAGGAUAUCAUAAGUUAUGUAUUAUAAUUGAAAUUUUGUUAUGAGAAGGACAUAUACAUGAGGAUCACCCAUGU	16.6 nM	14 nM	–	–
CUGGAUCACGCAGGAUAUUACAUGAGGAUCACCCAUGUCAGGACUGCAAUAUCGUCUCCUCGUUGUGAGAAGGGCGGAAUCAUU	14.6 nM	26.3 nM	–	–
AUCAGCUCGUCAGGAUAUACGUCACUGCGUCAGCAGUGUGGUAAGAUCACAUGAGGAUCACCCAUGUAGAAGGGACGAGCUGAA	14.3 nM	267 nM	–	–
AUUUUUAAGGUAGGAUAUAGUAUGAUGGUUUAAUUAGAAGGAUCUCACAUGAGGAUCACCCAUGUAAUAGGAUUACCCAUGUAU	53.7 nM	33.3 nM	–	–
UUGGACGUCGUAGGAUAUGUAGGAUAUUCCUACAUGAGGAUCACCCAUGUUGACAUGGAAGAAGGACAGAAGGACGUUGUCCAU	–	–	404 nM	5.74 nM
AAAAGACAUGAGGAUCACCCAUGUCUUCGGACAUGAGGAUAUGUACAGACUUCGGUCUGUACAGAAGGCAUGUAAA	–	–	42.9 nM	17 nM
UGGUCACAUGAGGAUCACCCAUGUCAGGAUAUCUACAUUGAAGCCUCGGCUUCAAUGUAGAGAAGGGAUAUAAU	65.5 nM	148 nM	–	–
UUUUACCUAGGAUAUACAUUUUUUUUAUUAUUUUCAUUAUAACAUGAGGAUCACCCAUGUAGAAGGAGGAUUUU	28.4 nM	33.6 nM	–	–
GCUAUCAAUGUCAGGAUAUUUAUUUGGGCUUAAUUGAAGAAGGGACAUGAGGAUCACCCAUGUGGCGCAGAGUU	36.9 nM	202 nM	–	–
GUAGCAUACGGAGGAUAUGUAGGAUCUACAUGAGGAUCACCCAUGUCAAGGACAGAAGGCCGUAUGCUACAAGAGCGAAAGCUC	–	–	11.6 nM	5.79 nM
AAGUCGUGAGGAUAUACAUGGAUAUACAUUUAUGUAGACCUACAUGAGGAUCACCCAUGUAGAAGGCACGAAUA	45.4 nM	115 nM	–	–
CCUCAACAGUAGGAUAUCAUAUAACUAUUGUGAUGAGAAGGACUGACAUGAGGAUCACCCAUGUUAACGUGAUA	18 nM	24.9 nM	–	–
CGUAACUGCAUAGGAUAUUGAUACAUGAGGAUCACCCAUGUUUUUCGGAUUAGAUAUAUACUAAGCAAGAAGGAUGGAGUUACG	–	–	7.83 nM	5.26 nM
AAGAACUAAGGAUAUACAUGAGGAUCACCCAUGUCUUUUACAUGUUACUGGCCCGCAUGUAGAAGGUAGAAAAG	78.6 nM	135 nM	–	–
UGAGUCUGCUGAGGAUAUUGCUCGUGCGUACAUGAGGAUCACCCAUGUGUCUUGAUCCUCUUCUGCAAGAAGGCAGCUCUCUCU	775 nM	444 nM	–	–
UUGGUAUUUGUAGGAUAUCUGUCGCCACCGUGUGGAGAAGGACGAACAUGAGGAUCACCCAUGUAUCAUGGUGUGGGCUUUCCU	104 nM	99.7 nM	–	–
GAACGUGACAUGAGGAUCACCCAUGUUGCCUUGGCCAGGUCGUAGGAUAUCCUGAUGAUUAAUUUGGAGAAGGGCGACUGGGAG	–	–	36.1 nM	15.3 nM
AAAAAGUGAGGAUAUACAUGAGGAUCACCCAUGUGAAAGUCGAAAAAAAAGACAAAAAGUAGAAGGCACAAAAA	30.7 nM	32.7 nM	–	–
AAUAUGUUGCAGAAGGCCAUGUUGUGGUAGUACCUCAUGACAUGAGGAUCACCCAUGUCUGUGAUGGAGGAUAUGCAAUAUAUU	8.87 nM	14.8 nM	–	–
GCACUGGAUGUAGGAUAUCAGGACGAUAAGUCCUGAGAAGGACAUGAGGAUCACCCAUGUAACUCAAACCAGUGCUAUAAUAUA	16.2 nM	27.2 nM	–	–
GUCAGCUCGUGAGGAUAUACAUGUGCUGGAUACAGCACUAAAGUUUUCACAUGAGGAUCACCCAUGUAGAAGGCACGAGCUGAU	15.3 nM	33.9 nM	–	–
UUGGACGUCGUAGGAUAUGUAGGAUAUUCCUACAUGAGGAUCACCCAUGUUGACAUGGAAGAAGGACAGAAAGACGAUGUCCAU	–	–	333 nM	6.63 nM
UAUAUGUCAGGAUAUCGAUUGGAGCGGAAUUUAGCUUUGGUCGAGAAGGGACAUGAGGAUCACCCAUGUUCAAC	19.8 nM	37.8 nM	–	–
GCGAUUAAGUAGAAGGUACGUUAUAAGUCAAUGUAAGGAUAUACUGACAUGAGGAUCACCCAUGUUUAAUUUGUUUACUGUCGC	–	–	7.34 nM	5.7 nM
GGAUAGGACAGAGGAUAUACGUGCUAGAGAUACUAGCAAAAUUUCCUCACAUGAGGAUCACCCAUGUAGAAGGCUGCCCUAUCG	13.8 nM	374 nM	–	–
CUGAAGAGAGAAGGAUAUCACAGGAUGGAGAUCUCUGAAUAAACAUGAGGAUCACCCAUGUCCAGUGAGAAGGUCUCGGUUCCG	186 nM	195 nM	–	–
CGUUAUUCAGGAUAUGGCGUGUUAUACAUGAGGAUCACCCAUGUAGAUCCUGGUUAGGCCUCAGAAGGGAAUGUUC	43.7 nM	37.8 nM	–	–
